ChEMBL document CHEMBL4689842, “EUbOPEN Chemogenomics Library wave 1” (2021)

Test system: U2OS
Test: Multiplex assay against U2OS
Type: toxicity, cell-based
Conditions: human
How it was run: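 With compound added, live cells were imaged on a CQ1 microscope at 37°C and 5% CO2; staining with Hoechst33342, BioTracker Green Microtubule Cytoskeleton Dye, MitoTracker Red and Annexin V Alexa Fluor 680 had been done at seeding. The CellPathfinder machine-learning gating scheme split cells into Hoechst high-intensity objects or normal cells, normal cells into healthy, pyknosed or fragmented nuclei, and pyknosed cells into mitotic or apoptotic. The tubulin, mitochondrial-mass and membrane-permeability phenotypes are per cents of healthy-nucleus cells.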

[1] = 12 h, 1 µM, compound concentration 1 uM, replicate 1
[2] = 12 h, 1 µM, compound concentration 1 uM, replicate 2
[3] = 12 h, 10 µM, compound concentration 10 uM, replicate 1
[4] = 12 h, 10 µM, compound concentration 10 uM, replicate 2
[5] = 24 h, 1 µM, compound concentration 1 uM, replicate 1
[6] = 24 h, 1 µM, compound concentration 1 uM, replicate 2
[7] = 24 h, 10 µM, compound concentration 10 uM, replicate 1
[8] = 24 h, 10 µM, compound concentration 10 uM, replicate 2
[9] = 48 h, 1 µM, compound concentration 1 uM, replicate 1
[10] = 48 h, 1 µM, compound concentration 1 uM, replicate 2
[11] = 48 h, 10 µM, compound concentration 10 uM, replicate 1
[12] = 48 h, 10 µM, compound concentration 10 uM, replicate 2

COC(=O)C1=C(C)NC(C)=C(C(=O)OCCCN2CCC(c3ccccc3)(c3ccccc3)CC2)[C@H]1c1cccc([N+](=O)[O-])c1 [NIGULDIPINE]
Population Apoptotic (%) [1]: 64%
Population Fragmented Nuclei (%) [1]: 18%
Population Healthy Nuclei (%) [1]: 58%
Population Hoechst High Intensity Objects (%) [1]: 11%
Population Membrane Permeable-Phenotype (%) [1]: 53%
Population Mitochondria Different-Phenotype (%) [1]: 96%
Population Mitotic Cells (%) [1]: 36%
Population Normal (%) [1]: 88%
Population Pyknosed Nuclei (%) [1]: 23%
Population Tubulin-Different-Phenotype (%) [1]: 96%
Total Cell Count [1]: 893
Population Apoptotic (%) [2]: 91%
Population Fragmented Nuclei (%) [2]: 6%
Population Healthy Nuclei (%) [2]: 78%
Population Hoechst High Intensity Objects (%) [2]: 9%
Population Membrane Permeable-Phenotype (%) [2]: 66%
Population Mitochondria Different-Phenotype (%) [2]: 100%
Population Mitotic Cells (%) [2]: 8%
Population Normal (%) [2]: 90%
Population Pyknosed Nuclei (%) [2]: 15%
Population Tubulin-Different-Phenotype (%) [2]: 100%
Total Cell Count [2]: 945
Population Apoptotic (%) [3]: 73%
Population Fragmented Nuclei (%) [3]: 62%
Population Healthy Nuclei (%) [3]: 4%
Population Hoechst High Intensity Objects (%) [3]: 7%
Population Mitochondria Different-Phenotype (%) [3]: 100%
Population Mitotic Cells (%) [3]: 26%
Population Normal (%) [3]: 92%
Population Pyknosed Nuclei (%) [3]: 33%
Total Cell Count [3]: 122
Population Apoptotic (%) [4]: 76%
Population Fragmented Nuclei (%) [4]: 67%
Population Healthy Nuclei (%) [4]: 3%
Population Hoechst High Intensity Objects (%) [4]: 12%
Population Membrane Permeable-Phenotype (%) [4]: 100%
Population Mitochondria Different-Phenotype (%) [4]: 50%
Population Mitotic Cells (%) [4]: 23%
Population Normal (%) [4]: 87%
Population Pyknosed Nuclei (%) [4]: 29%
Population Tubulin-Different-Phenotype (%) [4]: 100%
Total Cell Count [4]: 87
Population Apoptotic (%) [5]: 76%
Population Fragmented Nuclei (%) [5]: 17%
Population Healthy Nuclei (%) [5]: 52%
Population Hoechst High Intensity Objects (%) [5]: 10%
Population Membrane Permeable-Phenotype (%) [5]: 76%
Population Mitochondria Different-Phenotype (%) [5]: 98%
Population Mitotic Cells (%) [5]: 23%
Population Normal (%) [5]: 89%
Population Pyknosed Nuclei (%) [5]: 30%
Total Cell Count [5]: 927
Population Apoptotic (%) [6]: 77%
Population Fragmented Nuclei (%) [6]: 7%
Population Healthy Nuclei (%) [6]: 65%
Population Hoechst High Intensity Objects (%) [6]: 5%
Population Membrane Permeable-Phenotype (%) [6]: 96%
Population Mitochondria Different-Phenotype (%) [6]: 100%
Population Mitotic Cells (%) [6]: 22%
Population Normal (%) [6]: 94%
Population Pyknosed Nuclei (%) [6]: 27%
Population Tubulin-Different-Phenotype (%) [6]: 100%
Total Cell Count [6]: 948
Population Apoptotic (%) [7]: 78%
Population Fragmented Nuclei (%) [7]: 69%
Population Healthy Nuclei (%) [7]: 2%
Population Hoechst High Intensity Objects (%) [7]: 14%
Population Membrane Permeable-Phenotype (%) [7]: 100%
Population Mitochondria Different-Phenotype (%) [7]: 100%
Population Mitotic Cells (%) [7]: 21%
Population Normal (%) [7]: 85%
Population Pyknosed Nuclei (%) [7]: 27%
Population Tubulin-Different-Phenotype (%) [7]: 100%
Total Cell Count [7]: 111
Population Apoptotic (%) [8]: 100%
Population Fragmented Nuclei (%) [8]: 40%
Population Healthy Nuclei (%) [8]: 25%
Population Hoechst High Intensity Objects (%) [8]: 11%
Population Mitotic Cells (%) [8]: 0%
Population Normal (%) [8]: 88%
Population Pyknosed Nuclei (%) [8]: 33%
Total Cell Count [8]: 85
Population Apoptotic (%) [9]: 78%
Population Fragmented Nuclei (%) [9]: 23%
Population Healthy Nuclei (%) [9]: 39%
Population Hoechst High Intensity Objects (%) [9]: 12%
Population Membrane Permeable-Phenotype (%) [9]: 82%
Population Mitochondria Different-Phenotype (%) [9]: 97%
Population Mitotic Cells (%) [9]: 21%
Population Normal (%) [9]: 87%
Population Pyknosed Nuclei (%) [9]: 36%
Population Tubulin-Different-Phenotype (%) [9]: 97%
Total Cell Count [9]: 922
Population Apoptotic (%) [10]: 85%
Population Fragmented Nuclei (%) [10]: 15%
Population Healthy Nuclei (%) [10]: 54%
Population Hoechst High Intensity Objects (%) [10]: 5%
Population Membrane Permeable-Phenotype (%) [10]: 92%
Population Mitochondria Different-Phenotype (%) [10]: 100%
Population Mitotic Cells (%) [10]: 14%
Population Normal (%) [10]: 94%
Population Pyknosed Nuclei (%) [10]: 30%
Population Tubulin-Different-Phenotype (%) [10]: 100%
Total Cell Count [10]: 932
Population Apoptotic (%) [11]: 81%
Population Fragmented Nuclei (%) [11]: 69%
Population Healthy Nuclei (%) [11]: 2%
Population Hoechst High Intensity Objects (%) [11]: 10%
Population Membrane Permeable-Phenotype (%) [11]: 100%
Population Mitochondria Different-Phenotype (%) [11]: 100%
Population Mitotic Cells (%) [11]: 18%
Population Normal (%) [11]: 89%
Population Pyknosed Nuclei (%) [11]: 28%
Population Tubulin-Different-Phenotype (%) [11]: 100%
Total Cell Count [11]: 116
Population Apoptotic (%) [12]: 100%
Population Fragmented Nuclei (%) [12]: 17%
Population Healthy Nuclei (%) [12]: 28%
Population Hoechst High Intensity Objects (%) [12]: 18%
Population Mitochondria Different-Phenotype (%) [12]: 93%
Population Mitotic Cells (%) [12]: 0%
Population Normal (%) [12]: 81%
Population Pyknosed Nuclei (%) [12]: 53%
Total Cell Count [12]: 97
